High-throughput results: PubChem, Columbia University Molecular Screening Center
This is one part of a sample in which hits are shown more often than they occur.
Insulin prom act = TRM-6 insulin promoter activation; AID 1296; TRM-6 cells (human fetal islet line), insulin promoter eGFP reporter, imaging; plate-scaled: unstimulated 0, stimulated control 100; activation, % at 2 µM; actives 0.81% (n = 130,000);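 active = activation at 2 µM above a set limit, confirmed on inspection of the cell images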;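 also: share of cells whose green reporter signal exceeds an intensity cutoff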
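Test system: TRM-6 insulin promoter–eGFP reporter cells / Quantity: 1,000 cells per well / Reagent: tamoxifen inducer, 0.75 µM, in seeding medium / Compound dosing: 2 µM final, single concentration / Schedule: overnight tamoxifen, then two-day compound incubation at 37 °C / Measured by: automated fluorescence imaging of paraformaldehyde-fixed, Hoechst-counterstained cells, green channel / Read-out: percent activation from GFP-positive cell fraction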
* marks the source's active call; other numbers are inactive results.

SMILES | Insulin prom act
O=C(NCCc1cccs1)C1CC(c2ccc([N+](=O)[O-])cc2)=NO1 (centres undefined) | -4
CCOC(=O)CCN(Cc1sccc1C)S(=O)(=O)c1ccc(F)cc1 | 77*
Cc1ccc(S(=O)(=O)N2CCOCC2)cc1NC(=O)Cn1ccsc1=N | -5
Cc1ncc([N+](=O)[O-])n1CCOC(=O)NC(NCc1ccccc1)C(Cl)(Cl)Cl (centres undefined) | 133*
Cc1ccc(C2CC(=O)c3cnn(-c4nc(C)cc(C)n4)c3C2)cc1 (centres undefined) | 131
CCCC12CN3CC(CCC)(CN(C1)C3C(O)C(O)C(O)CO)C2=O (centres undefined) | 4
OC(CN1C2=NCCN2c2ccccc21)c1ccc(Br)cc1 (centres undefined) | -3
Cc1c(O)cc2n(c1=O)-c1ccccc1C2(C)C | 235
O=C(CSc1nc2ccc([N+](=O)[O-])cc2[nH]1)NCCc1ccccc1 | 7
CCOc1ccc(N(C(=O)Cn2nnc3ccccc32)C(C(=O)NC(C)(C)CC)c2cccn2C)cc1 (centres undefined) | 462*
c1ccc2c(c1)OCCOCCOCCOCCOc1ccccc1OCCOCCOCCO2 | 161
Cc1cc(/C=C2/C(=O)N(C)C(=S)N2C)ccc1N1CCCC1 | 376*
COc1ccc(N2CCN(C(=O)C34CCC(C)(C(=O)C3)C4(C)C)CC2)cc1 (centres undefined) | -6
O=c1oc2cc(O)ccc2cc1-c1nc2c(s1)CCc1ccccc1-2 | 733*
O=C(CCc1nc2ccccc2c(=O)[nH]1)N1CCN(c2ccc(F)cc2)CC1 | 0
O=C1Nc2ccccc2N(O)N1c1cc(-c2ccccc2)[nH]n1 | -85
O=C(CCCN1C(=O)CCC1=O)Nc1ccc2c(c1)OCCO2 | 118
CN(C)C(=O)Cn1c(SCC(=O)NC2CCCCC2)nc2ccccc21 | -5
O=C(Cn1nc(C(F)(F)F)c2c1CCC2)Nc1ccccc1C(F)(F)F | 600*
CCOC(=O)c1[nH]c(C)c(C(=O)OCC(=O)N(C)C2CCS(=O)(=O)C2)c1C (centres undefined) | 0
COc1cc(NC(=O)c2ccc3c(c2)OCCO3)ccc1NC(=O)c1cccs1 | 107
COc1cccc(C(=O)NC(Cc2ccccc2)c2ccc3c(c2)OCCCO3)c1 (centres undefined) | 9
Cc1nc2ccc(S(=O)(=O)NC(C(=O)NCc3cccs3)C(C)C)cc2s1 (centres undefined) | 250*
Cc1ccc2nc(SCC(=O)NNC(=O)c3ccccc3)[nH]c2c1 | 0
Cc1ccccc1C(=O)OCCN1CCOCC1 | 8
SMILES | Insulin prom act
O=C(CCN1C(=O)C2C3C=CC(C3)C2C1=O)N1CCN(c2ccccc2Cl)CC1 (centres undefined) | -3
CCOc1cc(/C=C(/C#N)c2ccc(F)cc2)ccc1OCc1ccc(C(=O)O)o1 | 226
CC(=O)Nc1nc2ccccc2n1CCN1CCOCC1 | 3
COc1cc(S(=O)(=O)N2CCOCC2)cc(C(=O)c2nccn2C)c1OC | 9
c1ccc2nc3c(nc2c1)[nH]c1ccccc13 | 300*
COc1cc(S(=O)(=O)N2CCN(C(=O)c3ccccc3)CC2)c(OC)cc1Br | -8
Cc1ccc(C)n1NC(=O)c1cccc(Cl)c1 | -4
Cc1cc(C(=O)NCCCN2CCCC2=O)no1 | 10
COC(=O)CCC(=O)c1oc2ccccc2c1N | -3
CCOC(=O)C1CCCN(C(=O)Cc2ccc(Cl)cc2)C1 (centres undefined) | 85*
CCc1ccc2c(c1)/C(=N/OC)C(=O)N2 | -8
Nc1nc(F)cc(NCc2ccccc2)n1 | 114
O=C(Nc1cccnc1)C1CCCN1S(=O)(=O)c1ccc(Cl)c(Cl)c1 (centres undefined) | 481*
CCCNC(=O)CC1Sc2ccccc2NC1=O (centres undefined) | 111
Cc1cccc(-n2nc3c(c2NC(=O)c2ccc(Br)o2)CSC3)c1 | -7
CCOc1ccc(C(=O)NC(=S)Nc2ccccc2N2CCOCC2)cc1Br | -8
CCOC(=O)/C(C#N)=C/c1cccc(F)c1 | 7
CCOC(=O)c1cccc(NC(=O)CSc2nnc(CNc3ccc(C)cc3)n2CC)c1 | 0
Cc1cc(C)c(NC(=O)/C=C\C(=O)O)c([N+](=O)[O-])c1 | -1
O=C(CCn1cnc2ccccc2c1=O)Nc1nc2c(s1)CCCC2 | 510*
Cc1ccc(-c2nnn(CC(=O)N(CC(=O)NC3CCCCC3)c3cnc4ccccc4c3)n2)o1 | -5
CCSc1nn2c(=O)c3ccccc3nc2s1 | 103
COc1cc(/C=C\C(=O)NCc2ccc3c(c2)cc(C)n3C)cc(OC)c1OC | 7
C=CCNC(=S)N1CCC(C(=O)c2ccc(OC)cc2)CC1 | 3
CN(Cc1ccccc1)S(=O)(=O)c1cccc2cccnc12 | 0
SMILES | Insulin prom act
O=C(Nc1nnc(-c2cccs2)o1)c1ccc(S(=O)(=O)N2CCOCC2)cc1 | 6
COC(=O)C1CCN(S(=O)(=O)c2ccc(OC)cc2)CC1 | -3
CSc1ccc(OC2CCCCC2NS(=O)(=O)c2ccc(Cl)cc2)cc1 (centres undefined) | -100
Cc1ccc(C2C(C#N)=C(N)Oc3n[nH]c(-c4cccs4)c32)s1 (centres undefined) | 9
CC(Nc1[nH]c(=O)n(C)c(=O)c1N=O)c1ccccc1 (centres undefined) | 0
O=C(CSc1nc2ccccc2s1)CSc1nc2ccccc2s1 | 94*
CCOC(=O)c1sc2nc(C)[nH]c(=S)c2c1C | -79
Cc1cc(C(=O)CSc2nnc(-c3ccc(F)cc3)o2)c(C)n1CC1COc2ccccc2O1 (centres undefined) | 8
O=C(NCc1cccnc1)c1cccn1-c1ncc(C(F)(F)F)cc1Cl | -7
CCOC(=O)CSc1nc2c(sc3ccc([N+](=O)[O-])cc32)c(=O)n1Cc1ccco1 | -9
O=C(O)c1cn(Cc2ccccc2Cl)c2ccc(S(=O)(=O)N3CCOCC3)cc2c1=O | 0
Cc1cc(C)c(C)c(C(=O)CSc2nnc(C)c(=O)[nH]2)c1C | -3
Cc1cc2cc(CNC(=O)Nc3ccccc3)ccc2[nH]1 | 0
Cc1ccc(Oc2ncccc2COC(=O)Nc2ccccc2C)cc1 | 369*
O=C(COC(=O)c1cccnc1Cl)c1ccccc1 | 8
CCOC(=O)c1ccc(NC(=O)Nc2ccc3c(c2)OCCO3)cc1 | -3
Oc1c(Cl)cc(Cl)c2cccnc12 | 9
O=C(OC(C(=O)NC1CCCC1)c1ccncc1)C1=Cc2ccccc2OC1 (centres undefined) | 3
CCN(C(=O)COC(=O)/C=C/c1ccccc1)C1CCCCC1 | -8
CCOC(=O)NC1(C(F)(F)F)C(=O)N(Cc2ccccc2)C2=C1C(=O)CC(C)(C)C2 (centres undefined) | -3
CC(C)C(NC(=O)CNC(=O)OC(C)(C)C)C(=O)NCc1ccccc1 (centres undefined) | -8
CC(C)CNC(=O)CC(=O)NN=C1CCCC1 | -7
O=C(CSc1nn(-c2ccccc2)c(=S)s1)Nc1ncccn1 | 377*
CCc1nnc(NC(=O)c2ccc(-c3ccc([N+](=O)[O-])cc3Cl)o2)s1 | 0
Cn1ncc(N=Cc2ccccc2)c1C(=O)Nc1cccc(Cl)c1 | -5
SMILES | Insulin prom act
COc1ccc(CC(=O)Nc2c3c(nn2-c2ccccc2C)CS(=O)C3)cc1 (centres undefined) | 456*
CCOC(=O)c1cc(C)n(CCCN2CCOCC2)c1C | 86*
CN(Cc1cnn(C)c1)C(=O)C1CCCCC1C(=O)O (centres undefined) | 272
CC1CCN(C(=O)CCCNC(=O)Cn2cnc3sc4c(c3c2=O)CCCC4)CC1 | 0
Cc1ccc2nc(-c3ccccc3)nc(SC(C)C(=O)NCc3cccs3)c2c1 (centres undefined) | -7
C/C(=N\NC(=O)CSc1nc(C)cc(C)n1)c1cccs1 | -3
CC(C)Cc1ccc(C(C)C(=O)O)cc1 (centres undefined) | 5
